# According to ChEMBL document CHEMBL2440113, “Synthesis, radiofluorination, and in vivo evaluation of novel fluorinated and iodinated radiotracers for PET imaging and targeted radionuclide therapy of melanoma” (J Med Chem, 2013):
# What was measured:
# [1] = Stability of the compound in saline after 6 hrs; format: physicochemical; conditions: read-out: Stability
# Procedure, shortened: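 Formulated radiotracer was kept in saline at room temperature; radiochemical purity was checked by analytical radio-HPLC over at least 6 h after preparation.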
# [2] = Ratio of drug level in tumor to blood in C57BL/6J mouse harboring mouse B16-Bl6 cells at 9 to 12 MBq, iv after 3 hrs by PET analysis; format: ADME, organism-based
# Procedure, shortened: (§1)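 Ex vivo biodistribution. C57BL/6J mice bearing subcutaneous B16Bl6 tumours (3x10⁵ cells, shoulder), day 10 or 14, received [18F]tracer iv (9-12 MBq). They were killed by CO₂ at 1, 2 or 3 h. Tumours and organs were excised, weighed and gamma-counted. Results are decay-corrected % ID/g; ratios are tumour over tissue. n=3-6 per group; mean ± SD.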
# Mus musculus [3] = test: Biodistribution in eyes of C57BL/6J mouse harboring mouse B16-Bl6 cells at 9 to 12 MBq, iv after 3 hrs by PET analysis; format: ADME, organism-based, Eye; conditions: in vivo
# Procedure, shortened: (§2)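 Ex vivo dissection in B16Bl6-bearing C57BL/6J mice (3x10⁵ cells s.c. right shoulder), done at day 10 or 14 after implantation. The ¹⁸F tracer was given i.v. at 9-12 MBq. Mice were killed by CO₂ at 1, 2 or 3 h. Tumor, organs and tissues were excised, weighed and gamma-counted, then decay-corrected and expressed as %ID/g. n=3-6 per group; mean ± SD.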
# Blood = test: Biodistribution in blood of C57BL/6J mouse harboring mouse B16-Bl6 cells at 9 to 12 MBq, iv after 2 hrs by PET analysis; format: ADME, organism-based; conditions: in vivo; procedure, shortened: as §2
# Muscle tissue [4] = test: Biodistribution in muscle of C57BL/6J mouse harboring mouse B16-Bl6 cells at 9 to 12 MBq, iv after 1 hr by PET analysis; format: ADME, organism-based; conditions: in vivo; procedure, shortened: as §2
# Pancreas = test: Biodistribution in pancreas of C57BL/6J mouse harboring mouse B16-Bl6 cells at 9 to 12 MBq, iv after 3 hrs by PET analysis; format: ADME, organism-based; conditions: in vivo; procedure, shortened: as §2
# Brain = test: Biodistribution in brain of C57BL/6J mouse harboring mouse B16-Bl6 cells at 9 to 12 MBq, iv after 3 hrs by PET analysis; format: ADME, organism-based; conditions: in vivo; procedure, shortened: as §2
# Mus musculus [5] = test: Ratio of drug level in tumor to blood in C57BL/6J mouse harboring mouse B16-Bl6 cells at 9 to 12 MBq, iv after 2 hrs by PET analysis; conditions: tumour
# Mus musculus [6] = test: Biodistribution in tumor of C57BL/6J mouse harboring mouse B16-Bl6 cells at 9 to 12 MBq, iv after 2 hrs by PET analysis; format: ADME, organism-based, Neoplasm; conditions: in vivo; procedure, shortened: as §1
# Mus musculus [7] = test: Biodistribution in eyes of C57BL/6J mouse harboring mouse B16-Bl6 cells at 9 to 12 MBq, iv after 2 hrs by PET analysis; format: ADME, organism-based, Eye; conditions: in vivo; procedure, shortened: as §2
# Zone of skin = test: Biodistribution in skin of C57BL/6J mouse harboring mouse B16-Bl6 cells at 9 to 12 MBq, iv after 1 hr by PET analysis; format: ADME, organism-based; conditions: in vivo; procedure, shortened: as §2
# Bone [8] = test: Biodistribution in bone of C57BL/6J mouse harboring mouse B16-Bl6 cells at 8 to 12 MBq, iv after 1 hr by PET analysis; format: ADME, organism-based, Bone element; conditions: in vivo
# Procedure, shortened: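 C57BL/6J mice were inoculated s.c. on the right shoulder with 3x10⁵ B16Bl6 cells in PBS under isoflurane, and imaged at day 10 or 14 (tumor volume 431.8 ± 154.3 mm³). The ¹⁸F tracer was given i.v. via tail vein, 8-12 MBq (methods: 9-12 MBq/0.15 mL). Under ketamine/xylazine i.p., a 25-min whole-body static PET scan ran at 1 h. ROI %ID/g = counts/g/min ÷ injected dose. n=2-8; mean ± SD.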
# Mus musculus [9] = test: Biodistribution in colon and feces of C57BL/6J mouse harboring mouse B16-Bl6 cells at 9 to 12 MBq, iv after 3 hrs by PET analysis; format: ADME, organism-based; conditions: in vivo; procedure, shortened: as §2
# Mus musculus [10] = test: Biodistribution in small intestine of C57BL/6J mouse harboring mouse B16-Bl6 cells at 9 to 12 MBq, iv after 3 hrs by PET analysis; format: ADME, organism-based; conditions: in vivo; procedure, shortened: as §2
# Stomach = test: Biodistribution in stomach of C57BL/6J mouse harboring mouse B16-Bl6 cells at 9 to 12 MBq, iv after 2 hrs by PET analysis; format: ADME, organism-based; conditions: in vivo; procedure, shortened: as §2
# Mus musculus [11] = test: Biodistribution in colon and feces of C57BL/6J mouse harboring mouse B16-Bl6 cells at 9 to 12 MBq, iv after 2 hrs by PET analysis; format: ADME, organism-based; conditions: in vivo; procedure, shortened: as §2
# Mus musculus [12] = test: Ratio of drug level in tumor to muscle in C57BL/6J mouse harboring mouse B16-Bl6 cells at 9 to 12 MBq, iv after 2 hrs by PET analysis; conditions: in vivo
# Bone [13] = test: Biodistribution in bones of C57BL/6J mouse harboring mouse B16-Bl6 cells at 9 to 12 MBq, iv after 2 hrs by PET analysis; format: ADME, organism-based, Bone element; conditions: in vivo; procedure, shortened: as §2
# [14] = Ratio of drug level in tumor to muscle in C57BL/6J mouse harboring mouse B16-Bl6 cells at 8 to 12 MBq, iv after 1 hr by PET analysis; format: ADME, organism-based; conditions: in vivo
# Procedure, shortened: (§3)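 Static whole-body PET at 1 h after tail-vein injection of [18F]tracer (9-12 MBq/0.15 mL) in C57BL/6J mice carrying subcutaneous B16Bl6 shoulder tumours (3x10⁵ cells), imaged day 10 or 14. Mice under ketamine/xylazine ip. 25 min acquisition, OSEM reconstruction. ROI % ID/g = counts/g/min ÷ injected dose; ratios = tumour % ID/g ÷ organ % ID/g. n=2-8; mean ± SD.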
# Heart = test: Biodistribution in heart of C57BL/6J mouse harboring mouse B16-Bl6 cells at 9 to 12 MBq, iv after 1 hr by PET analysis; format: ADME, organism-based; conditions: in vivo; procedure, shortened: as §2
# Mus musculus [15] = test: Ratio of drug level in tumor to muscle in C57BL/6J mouse harboring mouse B16-Bl6 cells at 9 to 12 MBq, iv after 3 hrs by PET analysis; conditions: in vivo
# Mus musculus [16] = test: Ratio of drug level in tumor to bone in C57BL/6J mouse harboring mouse B16-Bl6 cells at 9 to 12 MBq, iv after 2 hrs by PET analysis; conditions: in vivo
# [17] = Ratio of drug level in tumor to bone in C57BL/6J mouse harboring mouse B16-Bl6 cells at 8 to 12 MBq, iv after 1 hr by PET analysis; format: ADME, organism-based; conditions: in vivo; procedure, shortened: as §3
# Lung [18] = test: Biodistribution in lung of C57BL/6J mouse harboring mouse B16-Bl6 cells at 9 to 12 MBq, iv after 1 hr by PET analysis; format: ADME, organism-based; conditions: in vivo; procedure, shortened: as §2
# Lung [19] = test: Biodistribution in lung of C57BL/6J mouse harboring mouse B16-Bl6 cells at 9 to 12 MBq, iv after 3 hrs by PET analysis; format: ADME, organism-based; conditions: in vivo; procedure, shortened: as §2
# Muscle tissue [20] = test: Biodistribution in muscle of C57BL/6J mouse harboring mouse B16-Bl6 cells at 9 to 12 MBq, iv after 2 hrs by PET analysis; format: ADME, organism-based; conditions: in vivo; procedure, shortened: as §2
# Mus musculus [21] = test: Biodistribution in cecum of C57BL/6J mouse harboring mouse B16-Bl6 cells at 9 to 12 MBq, iv after 3 hrs by PET analysis; format: ADME, organism-based, Caecum; conditions: in vivo; procedure, shortened: as §2
remaining at 6 h [1],Kp at 3 h [2],Drug uptake (Mus musculus [3]),Drug uptake (Blood),Drug uptake (Muscle tissue [4]),Drug uptake (Pancreas),Drug uptake (Brain),Ratio (Mus musculus [5]),Drug uptake (Mus musculus [6]),Drug uptake (Mus musculus [7]),Drug uptake (Zone of skin),Drug uptake (Bone [8]),Drug uptake (Mus musculus [9]),Drug uptake (Mus musculus [10]),Drug uptake (Stomach),Drug uptake (Mus musculus [11]),Ratio (Mus musculus [12]),Drug uptake (Bone [13]),Ratio [14],Drug uptake (Heart),Compound,also measured
> 99%,5.27,13.43 % ID/g,1.37 % ID/g,1.07 % ID/g,1.81 % ID/g,1.72 % ID/g,4.01,5.81 % ID/g,12.1 % ID/g,1.22 % ID/g,2.48 % ID/g,12.63 % ID/g,18.62 % ID/g,7.35 % ID/g,8.14 % ID/g,5.75,2.13 % ID/g,6.62,1.58 % ID/g,CCN(CCNC(=O)c1cnc2cc(I)ccc2n1)CCOCCOCCOCCOCCOCCOCCOCC[18F],Ratio (Mus musculus [15]): 6.64; Ratio (Mus musculus [16]): 2.75; Ratio [17]: 2.67; Drug uptake (Lung [18]): 1.75 % ID/g; Drug uptake (Lung [19]): 2.37 % ID/g; Drug uptake (Muscle tissue [20]): 1.04 % ID/g; Drug uptake (Mus musculus [21]): 29.31 % ID/g
> 99%,14.4,17.96 % ID/g,1.12 % ID/g,1.17 % ID/g,1.33 % ID/g,1.37 % ID/g,12.19,13.07 % ID/g,18.17 % ID/g,1.44 % ID/g,1.98 % ID/g,8.09 % ID/g,3.91 % ID/g,2.48 % ID/g,6.05 % ID/g,14.46,1.96 % ID/g,11.04,2.72 % ID/g,CCN(CCNC(=O)c1cnc2cc(I)ccc2n1)CCOCCOCCOCC[18F],Ratio (Mus musculus [15]): 14.46; Ratio (Mus musculus [16]): 7.13; Ratio [17]: 7.65; Drug uptake (Lung [18]): 1.86 % ID/g; Drug uptake (Lung [19]): 1.6 % ID/g; Drug uptake (Muscle tissue [20]): 0.92 % ID/g; Drug uptake (Mus musculus [21]): 10.79 % ID/g
